From PubChem
A selection: hits, their analogues and other compounds. The true share with any hit is near 0.44%.
S100A4 MyoIIA – blocks human S100A4 binding to myosin IIA peptide; P26447; S100A4/TAMRA-MyoIIA peptide fluorescence polarization; inhibition, % at 10.7 µM; 360,000 tested, 0.14% active;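 active means mean inhibition of at least 70% across replicates, with every replicate also reaching that level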
Target sequence (P26447 whole entry, looked up): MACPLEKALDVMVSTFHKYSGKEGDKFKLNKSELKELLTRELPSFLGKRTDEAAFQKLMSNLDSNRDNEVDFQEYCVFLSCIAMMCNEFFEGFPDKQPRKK
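Compound dosing: one dose per compound; test system: human S100A4 monomer with TAMRA-labelled myosin IIA peptide; probe or stimulus: TAMRA-labelled myosin IIA heavy-chain peptide probe, 5 nM; medium: HEPES buffer with Ca2+, pH 7.2; schedule: 5 min incubation before reading; benchmarks: neutral control DMSO, positive control TFP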
RAD54 inh – RAD54 (human) branch migration inhibition; Q92698; RAD54 Holliday junction branch migration, FAM/BHQ fluorescence; inhibition, % at 10.4 µM; 360,000 tested, 0.14% active;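 active means mean normalized replicate activity at least 40 and at least half of replicates scoring 40 or more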;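 further: 0% = median of neutral control wells and 100% = median of positive control wells; inhibitors cause a drop in the FAM fluorescence signal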
PDI inh – blocks human protein disulfide isomerase activity. AID 588391. P07237. 350,000 tested, 0.052% active. inhibition, % at 10 µM. PDI insulin aggregation turbidity, A650, 90 min;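 active means mean inhibition across replicates of 30% or more, whatever share of single replicates reach that level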
Target sequence (P07237 whole entry, looked up): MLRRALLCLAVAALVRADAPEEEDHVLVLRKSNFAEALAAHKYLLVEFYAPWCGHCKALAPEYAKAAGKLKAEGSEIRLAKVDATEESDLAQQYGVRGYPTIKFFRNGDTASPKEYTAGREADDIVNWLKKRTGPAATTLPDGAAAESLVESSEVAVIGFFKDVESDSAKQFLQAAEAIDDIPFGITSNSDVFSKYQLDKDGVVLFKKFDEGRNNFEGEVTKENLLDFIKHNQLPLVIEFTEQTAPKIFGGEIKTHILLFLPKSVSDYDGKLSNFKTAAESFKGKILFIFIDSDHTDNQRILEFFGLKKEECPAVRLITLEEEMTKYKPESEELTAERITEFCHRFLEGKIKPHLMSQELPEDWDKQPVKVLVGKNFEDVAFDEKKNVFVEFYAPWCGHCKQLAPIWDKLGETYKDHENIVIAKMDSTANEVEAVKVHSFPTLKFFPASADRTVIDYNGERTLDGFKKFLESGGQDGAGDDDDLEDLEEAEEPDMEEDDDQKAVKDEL
FN deposition inh – fibronectin deposition inhibition; AH1F fibroblasts, Alexa488-fibronectin deposition fluorescence, overnight; inhibition, % at 12.6 µM; 350,000 tested, 0.086% active;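 active means mean inhibition across replicates of 30% or more, regardless of how many single replicates reach that level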;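 further: positive control wells lacked labelled fibronectin entirely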
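Material: AH1F fibroblasts assembling fluorescent fibronectin matrix; amount: 10000 AH1F cells/well; medium: DMEM, 2% serum; reagent: Alexa488-fibronectin, 24 nM final in well; dosing: single compound dose, delivered by pin transfer; incubation: 1 h adhesion, overnight exposure; detection: fluorescence after three HBSS washes, excitation 485 nm, emission 525 nm; measure: fibronectin deposition inhibition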
ERp5 inh – ERp5 (human) disulfide isomerase inhibition; Q15084; 350,000 tested, 0.05% active; ERp5 insulin aggregation, absorbance 650 nm, 90 min; AID 651711; inhibition, % at 9.99 µM;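 active means mean replicate inhibition above about 25%, with every replicate also reaching it, limit read from the data, passing the limit was not always enough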
PglD inh – PglD (C. jejuni) enzyme inhibition; 360,000 tested, 0.098% active; inhibition, % at 12.5 µM; purified PglD enzyme, DTNB colorimetric CoA detection; in the data active means inhibition above about 16%, passing the limit was not always enough
Active calls of the source: *; x = no result given; + = active, no number; ! = a repeat was not active.

SMILES	S100A4 MyoIIA	RAD54 inh	PDI inh	FN deposition inh	ERp5 inh	PglD inh
Cc1noc(C)c1NC(=O)Nc1cccc2c1O[C@H](CN(C)C(=O)Nc1cccc3ccccc13)[C@@H](C)CN([C@H](C)CO)C2=O	3	5	x	x	-3	16*
Cc1ccc(S(=O)(=O)CCC(=O)N(CCCN2CCOCC2)c2nc3ccccc3s2)cc1	-3	4	5	x	1	5
CN(C)C(=O)C[C@@H]1C[C@@H]2c3cc(NS(C)(=O)=O)ccc3O[C@@H]2[C@H](CO)O1	0	7	x	-17	77*	4
CCC1(CC)NC(=O)N(CC(=O)OCC(=O)c2ccccc2OC)C1=O	0	x	-3	0	3	x
CN(C)/C=N/NC(=O)c1ccccc1	-11	2	11	-4	7	-7
COc1ccccc1CNc1nc(NCc2ccccc2)nc2ccsc12	1	-3	-6	x	8	0
NS(=O)(=O)c1cccc(NC(=O)CCN2C(=O)C3CCCCC3C2=O)c1 (stereo unspecified)	-4	-2	-8	33*	4	-1
CCC(=O)Nc1ccc2c(c1)OC[C@H](C)N(Cc1ccccc1C(=O)O)C[C@H](C)[C@@H](OC)CN(C)C2=O	90*	x	x	-5	2	x
CN(C)CCCNC(=O)CC1C[C@H](C(=O)N2CCCCC2)[C@@]2(CCc3ccccc3)c3[nH]c4ccccc4c3CCN2C1=O (stereo partly specified)	7	6	9	6	-5	6
CCN1/C(=C/C(C)=C/c2sc3ccccc3[n+]2CC)Sc2ccccc21	+	72*	6	-3	1	-7
CC1=C(C)/C(=N\OS(=O)(=O)c2ccc(C)cc2)C=CC1=O	x	x	4	33*	x	x
Cc1c(CCC(=O)O)c(=O)oc2c(C)c3occ(-c4ccc(Br)cc4)c3cc12	6	-10	-2	3	-1	-2
CCN1C(=O)CC(N2CCN(c3ccc(C(=O)c4ccccc4)cc3)CC2)C1=O (stereo unspecified)	x	-9	-5	x	x	-7
C[C@@H]1CN([C@@H](C)CO)C(=O)c2cc(-c3ccccc3)cnc2O[C@@H]1CN(C)Cc1ccccc1	-9	-3	x	38*	-4	0
CC(C)C(NC(=O)c1ccc(F)cc1)C(=O)N1CCOCC1 (stereo unspecified)	-5	-12	-7	-8	27*	-6
O=C(Nc1ccccc1F)N1C[C@@H]2N[C@H](C1)C2c1ccc(/C=C/c2ccccc2)cc1 (stereo partly specified)	18	x	x	9	3	x
O=C(C[C@@H]1C[C@H]2c3cc(NC(=O)NC4CCCC4)ccc3O[C@H]2[C@@H](CO)O1)NCCc1ccccc1	8	-21	x	-8	0	-2
Cc1cnc(NC2=NCCC2)s1	1	x	38*	x	3	x
Cc1cc(C)cc(C(=O)Oc2coc(CSc3nnc(NC(=O)C4CC4)s3)cc2=O)c1	x	x	4	3	x	x
CCCC#Cc1ccc([C@H]2[C@H](CO)N3CCCCN(CC4CC4)C[C@@H]23)cc1	-10	12	x	x	9	-1
O=C(Nc1ccccc1F)N1CC(=O)N2[C@@H](CO)[C@@H](c3ccc(C#Cc4ccccc4)cc3)[C@@H]2C1	6	x	x	x	9	x
COc1ccc(S(=O)(=O)N(C)C[C@H]2Oc3ncc(-c4ccncc4)cc3C(=O)N([C@@H](C)CO)C[C@@H]2C)cc1	-2	-3	-5	0	0	-1
C/C=C/c1ccc([C@@H]2[C@@H](CO)N(C(C)=O)[C@@H]2CNC(=O)CC2CC2)cc1	1	-1	x	-12	3	-1
CCCCCCCCCCOC(=O)Cn1c(COc2ccc(OC)cc2)[n+](C)c2ccccc21	x	58*!	0	x	x	-6
COc1ccc2[nH]c3c(c2c1)CCN1C(=O)C(CC(=O)NCCCN(C)C)C[C@H](C(=O)N2CCCCC2)[C@@]31CCc1ccccc1 (stereo partly specified)	8	8	-2	37*	-1	6
SMILES	S100A4 MyoIIA	RAD54 inh	PDI inh	FN deposition inh	ERp5 inh	PglD inh
CCCNC(=O)C[C@@H]1C[C@H]2c3cc(NS(C)(=O)=O)ccc3O[C@H]2[C@@H](CO)O1	2	-12	x	-14	56*	3
O=C(Nc1ccc(S(=O)(=O)N2CCCCC2)cc1)C1CC(=O)N(Cc2ccccc2)C1 (stereo unspecified)	+	-18	9	-2	9	-107
CCCCn1c(SCC(=O)Nc2ccc(C)c(S(=O)(=O)N3CCOCC3)c2)nnc1C(CC)N(C)C (stereo unspecified)	-2	3	32*	1	0	-2
CCN1CCN(CCCNC(=O)c2ccc3c(c2)NC(=O)/C(=C\c2cccc(C)c2)S3)CC1	-2	66*	-9	11	-6	1
Cc1noc(C)c1NC(=O)N(C)C[C@H]1Oc2ccc(NC(=O)c3ccncc3)cc2C(=O)N([C@H](C)CO)C[C@@H]1C	27	5	12	17	28*!	1
Cc1cc(C)c(S(=O)(=O)NCc2ccc3c(c2)cc(C)n3C)c(C)c1	83*	0	x	2	0	-7
C[C@H](CO)N1C[C@H](C)[C@@H](CN(C)CC2CCCCC2)Oc2c(NC(=O)Cc3cn(C)c4ccccc34)cccc2C1=O	x	x	x	23	x	x
CSc1ccccc1OCc1cc(C(=O)NCCN2CCCc3ccccc32)no1	95*	x	11	-2	-10	x
CC(=O)N1[C@H](C(=O)N[C@H](C)c2ccccc2)[C@@H](CO)[C@@H]2Cn3c(cccc3=O)[C@@H]21	110*	10	x	x	-2	4
CNC[C@@H]1Oc2ccc(NC(C)=O)cc2C(=O)N(C)C[C@@H]1C	x	x	x	-5	x	x
O=C(CN1CCOCC1)N[C@H]1CC[C@H](CCn2cc(C3CCCC3)nn2)O[C@@H]1CO	10	x	x	4	4	x
C[C@@H]1CN([C@H](C)CO)C(=O)c2cccc(NC(=O)C3CC3)c2O[C@@H]1CN(C)CC1CCCCC1	9	4	x	x	2	-4
O=C(O)C[C@@H]1CC[C@@H](NC(=O)Nc2cc(F)ccc2F)[C@@H](CO)O1	5	9	x	x	2	1
O=C(C[C@H]1C[C@H]2c3cc(NC(=O)CC4CC4)ccc3O[C@H]2[C@@H](CO)O1)NCc1ccc(-c2ccccc2)cc1	4	3	x	-7	53*	3
O=C(c1ccc(Cl)cc1)C(CN1CCCC1)c1ccccc1 (stereo unspecified)	-3	-6	-8	53*	1	-2
CCn1c2ccccc2c2nc3ccccc3nc21	x	5	6	x	x	x
